Activity calls are given as the source filed them. No cut-off for these calls is given here.

The results in this text go back to ChEMBL document CHEMBL4257447, “Discovery of human lactate dehydrogenase A (LDHA) inhibitors as anticancer agents to inhibit the proliferation of MG-63 osteosarcoma cells” (Medchemcomm, 2017).

Test [1] deals with MG-63. Briefly: Growth inhibition of human MG63 cells at 10 uM after 72 hrs by MTT assay relative to control. The class given is functional. To be noted: for inhibition of growth at 10 µM: MG-63, 72 h, read-out: GI. In short, it runs like this:
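MG-63 cells (2500/well) were plated overnight. 10 μL of 100 μM working solution in PBS, diluted from 40 mM stock, was added for 72 h. MTT was added for 4 h, the solvent replaced with DMSO, and OD570 read as percent growth inhibition.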

The target in test [2] is T1, L-lactate dehydrogenase A chain (Homo sapiens, UniProt P00338). Briefly: Inhibition of human LDHA using pyruvate as substrate by monitoring the disappearance of NADH relative to control.
In test [3] the target is T1, L-lactate dehydrogenase A chain. Briefly: Inhibition of human LDHA at 2 uM using pyruvate as substrate by monitoring the disappearance of NADH relative to control.
The target is the same in test [4]. Briefly: Binding affinity to LDHA (unknown origin) by ITC analysis. Summed up: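 LDHA diluted to 10 μM in 50 mM Hepes pH 7.2, 100 mM NaCl, 2 mM DTT, 1% DMSO (250 μL in cell); ligand at 100 μM in the same buffer titrated in 2.5 μL injections at 25 °C. One-site model fit gives the binding parameters.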
Test [5] deals with MG-63. Briefly: Growth inhibition of human MG63 cells after 72 hrs by MTT assay. The class given is functional, cell-based. To be noted: MG-63, 72 h. Summed up: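 MG-63 cells (2500/well), grown in DMEM with 10% FBS at 37 °C and 5% CO2, plated overnight. They were then exposed for 72 h to eight concentrations (400 to 3.1 μM as listed), diluted in PBS from 40 mM stocks. MTT was added for 4 h and the formazan dissolved in DMSO, with OD read at 570 nm. EC50 is the mean of three independent experiments; cisplatin was the positive control.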
(Formazan colour is commonly taken as a measure of viable cells.)

Test [6] has as its system MG-63. Briefly: Induction of apoptosis in human MG63 cells assessed as viable cells at 2 uM after 24 hrs by annexin V-FITC/propidium iodide staining-based flow cytometric analysis (reference value: 95.2%). The class given is functional. As to conditions: MG-63, 24 h, read-out: Activity. On the technique in general: A flow cytometer gives signals particle by particle.
Test [7] has as its system MG-63. Briefly: Induction of apoptosis in human MG63 cells assessed as early apoptotic cells at 2 uM after 24 hrs by annexin V-FITC/propidium iodide staining-based flow cytometric analysis (reference value: 0.8%). The class given is functional.
For test [8], the system named is MG-63. Briefly: Induction of apoptosis in human MG63 cells assessed as late apoptotic cells at 2 uM after 24 hrs by annexin V-FITC/propidium iodide staining-based flow cytometric analysis (reference value: 3.2%). The class given is functional.
The test system of test [9] is MG-63. Briefly: Induction of apoptosis in human MG63 cells assessed as necrotic cells at 2 uM after 24 hrs by annexin V-FITC/propidium iodide staining-based flow cytometric analysis (reference value: 0.8%). The class given is functional.
For test [10], the system named is MG-63. Briefly: Induction of apoptosis in human MG63 cells assessed as viable cells at 5 uM after 24 hrs by annexin V-FITC/propidium iodide staining-based flow cytometric analysis (reference value: 95.2%). The class given is functional. As to conditions: MG-63, 24 h, read-out: Activity.
For test [11], the system named is MG-63. Briefly: Induction of apoptosis in human MG63 cells assessed as early apoptotic cells at 5 uM after 24 hrs by annexin V-FITC/propidium iodide staining-based flow cytometric analysis (reference value: 0.8%). The class given is functional.
The test system of test [12] is MG-63. Briefly: Induction of apoptosis in human MG63 cells assessed as late apoptotic cells at 5 uM after 24 hrs by annexin V-FITC/propidium iodide staining-based flow cytometric analysis (reference value: 3.2%). The class given is functional.
Test [13] relates to MG-63. Briefly: Induction of apoptosis in human MG63 cells assessed as necrotic cells at 5 uM after 24 hrs by annexin V-FITC/propidium iodide staining-based flow cytometric analysis (reference value: 0.8%). The class given is functional.
The subject of test [14] is MG-63. Briefly: Induction of apoptosis in human MG63 cells assessed as viable cells at 10 uM after 24 hrs by annexin V-FITC/propidium iodide staining-based flow cytometric analysis (reference value: 95.2%). The class given is functional. To be noted: MG-63, 24 h, read-out: Activity.
Test [15] deals with MG-63. Briefly: Induction of apoptosis in human MG63 cells assessed as early apoptotic cells at 10 uM after 24 hrs by annexin V-FITC/propidium iodide staining-based flow cytometric analysis (reference value: 0.8%). The class given is functional.
Test [16] relates to MG-63. Briefly: Induction of apoptosis in human MG63 cells assessed as late apoptotic cells at 10 uM after 24 hrs by annexin V-FITC/propidium iodide staining-based flow cytometric analysis (reference value: 3.2%). The class given is functional.
Test [17] relates to MG-63. Briefly: Induction of apoptosis in human MG63 cells assessed as necrotic cells at 10 uM after 24 hrs by annexin V-FITC/propidium iodide staining-based flow cytometric analysis (reference value: 0.8%). The class given is functional.
Test [18] relates to MG-63. Briefly: Induction of apoptosis in human MG63 cells after 24 hrs by annexin V-FITC/propidium iodide staining-based flow cytometric analysis. The class given is functional, cell-based.
Test [19] concerns the target T1, L-lactate dehydrogenase A chain. Briefly: Inhibition of LDHA in human MG63 cells assessed as decrease in lactate levels after 4 hrs. The class given is cell-based. In short, it runs like this: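 MG-63 cells (3×10^5/well, 6-well) were plated overnight and treated for 4 h at 2, 5, 8, 10 and 12 μM, with 10 μM for the reference. Medium was centrifuged for 5 min and 1 mL assayed for lactate on a Nova Bioprofile Flex analyzer. IC50 was derived from the dose-response.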

Test [20] has the same target. Briefly: Inhibition of LDHA in human MG63 cells assessed as increase in oxygen consumption rate at 2 to 10 uM after 6 hrs by XF24 extracellular flux analyzer based assay. The class given is cell-based. In short, it runs like this:
(§1)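 MG-63 cells (30 000/well) were pretreated for 6 h with a range of concentrations. OCR and ECAR were then measured on the XF24 extracellular flux analyzer.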

Test [21] shares this target. Briefly: Inhibition of LDHA in human MG63 cells assessed as decrease in extracellular acidification rate at 2 to 10 uM after 6 hrs by XF24 extracellular flux analyzer based assay. The class given is cell-based. Summed up:
as §1

For test [22], the target named is L-lactate dehydrogenase A chain (Bos taurus, UniProt P19858). Briefly: Inhibition of bovine heart LDHA.

As a reminder, the IC50 is the concentration that gives 50% inhibition. Consider `O=C1CC(c2c(Cl)cccc2Cl)CC(O)=C1Sc1ccccc1Cl` (stereo not given), for which, in test [1], the “growth inhibition (GI)” value was “inactive”. In [2], this molecule returned an IC50 of 2370 nM.
Usually inhibition stands for the share of the control response that was lost under treatment. Consider `CCOC(=O)C[C@H](c1cc(OC)c2c(c1)OCCO2)c1oc(CO)cc(=O)c1O`, for which, in test [1], the inhibition of growth at 10 µM turned out to be 67.8%. The inhibition in test [3] turned out to be 71%.
With `COC(=O)C[C@H](c1cccc(O)c1)c1oc(CSc2ccccc2OC)cc(=O)c1O`, the inhibition of growth at 10 µM in test [1] is 68.9%.
On the same count and under the same terms, then `Cc1cc(=O)c(O)c([C@H](CC(=O)N2CCc3c([nH]c4ccccc34)C2)c2ccnc3ccccc23)o1`, with 48.7%.
As for `COc1c(C)c2c(c(O)c1C/C=C(\C)CCC(=O)NCc1ccc(Cl)cc1)C(=O)OC2`, the “growth inhibition (GI)” value in test [1] was “inactive”.
One may read the Kd as the constant that tells how readily two partners part at equilibrium. Low values mean higher affinity, high ones lower affinity. In general, EC50 refers to the concentration giving half of the maximal effect. `COCc1cc(=O)c(O)c([C@@H](CC(N)=O)c2cc3ccccc3n(CC(C)C)c2=O)o1` showed a Kd in test [4] of 950 nM. For the same molecule, the inhibition of growth at 10 µM in [1] was determined as 88.7%. The molecule also displayed an EC50 in test [5] of 3350 nM. For the same molecule, the viability at 2 µM in [6] was found to be 94%. For the same molecule, the Activity in test [7] is given as 1%; in test [8], 4.4%; in test [9] it was 0.6%; in test [11], 4.2%; in [12], 5.8%; in test [13], 0.7%. The Activity in [15] was 3%; in test [16] it was 12.9%; in [17], 1.2%; in test [18], “Dose-dependent effect”. Further, the viability at 5 µM in test [10] stood at 89.3%. Besides, the viability at 10 µM in test [14] is 82.9%. Moreover, the IC50 in test [19] was determined as 7190 nM; in test [2], 330 nM. The inhibition entry in test [19] was “Dose-dependent effect”; in [20], “Dose-dependent effect”; in [3] it was 94%. Also, the inhibition entry in [21] was “Active”.
Broadly, the Ki is the dissociation constant of the complex between target and ligand, obtained from inhibition or displacement. Read a low Ki as higher affinity. In [22], `NC(=O)C(=O)O` [OXAMATE] had a Ki of 136000 nM.
